Experimental data published in ChEMBL document CHEMBL2375276, “Antibacterial oxazolidinone analogues having a N-hydroxyacetyl-substituted seven-membered [1,2,5]triazepane or [1,2,5]oxadiazepane C-ring unit” (Eur J Med Chem, 2013).
Values after ≈ are worked out from the molar mass of the structure shown.

Legend:
[1] = system: Enterococcus faecium; test: Antibacterial activity against Enterococcus faecium SR7940 clinical isolate assessed as growth inhibition by CLSI broth microdilution method; format: functional
Summary of the method: (§1)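 MIC by CLSI broth microdilution in cation-adjusted Mueller-Hinton broth; S. pneumoniae medium supplemented with 5% lysed horse blood.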

[2] = target: Cytochrome P450 3A4 (Homo sapiens, UniProt P08684); test: Inhibition of human CYP3A4 assessed as terfenadine hydroxylation after 20 mins by LC/MS/MS analysis; format: ADME
Summary of the method: (§2)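 Human liver microsomes (0.2 mg protein/mL) with 1 mM NADPH in 50 mM HEPES pH 7.4, 10 mM MgCl2, 0.1 mM EDTA. After centrifugation, supernatant metabolite measured by LC/MS/MS. Standard curve from authentic metabolite cocktail added to unincubated reaction mix.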

[3] = system: Streptococcus pneumoniae; test: Antibacterial activity against Streptococcus pneumoniae SR26207 clinical isolate assessed as growth inhibition by CLSI broth microdilution method; format: functional; summary of the method: as §1
[4] = system: Staphylococcus aureus; test: Ratio of eperezolid MIC to compound MIC for Staphylococcus aureus SR20549 clinical isolate; format: functional
[5] = system: Staphylococcus aureus; test: Antibacterial activity against methicillin-resistant Staphylococcus aureus SR3637 infected in JCL/ICR mouse systemic infection model assessed as mortality administered as iv measured over 7 days; format: functional; settings: 168 h
Summary of the method: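 Five-week-old male JCL/ICR mice (20–25 g), five per group. Infected intraperitoneally with 0.5 or 1.0 mL bacterial suspension (about 100× LD50). Intravenous dosing 1 h post-infection. Mortality followed 7 days; ED50 with 95% confidence limits by logit method.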

[6] = system: Staphylococcus aureus; test: Ratio of eperezolid MIC to compound MIC for Staphylococcus aureus Smith; format: functional
[7] = system: Staphylococcus aureus; test: Antibacterial activity against methicillin-resistant Staphylococcus aureus SR3637 assessed as growth inhibition by CLSI broth microdilution method; format: functional
Summary of the method: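 MIC by CLSI broth microdilution in cation-adjusted Mueller-Hinton broth. Lowest concentration inhibiting growth taken as MIC.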

[8] = system: Streptococcus pneumoniae; test: Ratio of eperezolid MIC to compound MIC for Streptococcus pneumoniae SR26207 clinical isolate; format: functional
[9] = system: Moraxella catarrhalis; test: Ratio of eperezolid MIC to compound MIC for Moraxella catarrhalis SR26840 clinical isolate; format: functional
[10] = system: Enterococcus faecalis; test: Antibacterial activity against Enterococcus faecalis SR1004 clinical isolate assessed as growth inhibition by CLSI broth microdilution method; format: functional; summary of the method: as §1
[11] = system: Enterococcus faecalis; test: Ratio of eperezolid MIC to compound MIC for Enterococcus faecalis SR1004 clinical isolate; format: functional
[12] = system: Haemophilus influenzae; test: Antibacterial activity against Haemophilus influenzae SR27914 clinical isolate assessed as growth inhibition by CLSI broth microdilution method; format: functional
Summary of the method: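 MIC by CLSI broth microdilution using Haemophilus test medium.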

[13] = target: T1, MAO-B (Rattus norvegicus, UniProt P19643); test: Inhibition of MAO-B in rat forebrain using [14C]PEA as substrate at 30 uM incubated for 20 mins prior to substrate addition measured after 10 mins by liquid scintillation counting analysis relative to control; format: tissue-based; settings: probe [14C]PEA
T1 sequence (P19643 whole entry): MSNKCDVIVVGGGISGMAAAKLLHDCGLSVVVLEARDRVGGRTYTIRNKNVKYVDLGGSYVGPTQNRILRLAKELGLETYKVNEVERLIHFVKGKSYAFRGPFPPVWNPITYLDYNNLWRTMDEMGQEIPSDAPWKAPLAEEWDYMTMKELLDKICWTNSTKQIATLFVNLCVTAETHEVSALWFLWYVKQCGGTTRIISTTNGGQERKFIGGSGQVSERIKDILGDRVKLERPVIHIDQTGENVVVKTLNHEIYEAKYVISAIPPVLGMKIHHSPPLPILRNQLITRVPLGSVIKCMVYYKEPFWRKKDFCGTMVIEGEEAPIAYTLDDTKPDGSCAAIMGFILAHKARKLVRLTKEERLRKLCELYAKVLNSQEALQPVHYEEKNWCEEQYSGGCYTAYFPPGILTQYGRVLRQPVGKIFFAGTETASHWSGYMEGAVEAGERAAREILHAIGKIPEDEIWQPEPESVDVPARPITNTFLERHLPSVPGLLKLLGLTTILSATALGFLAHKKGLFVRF

[14] = target: Cytochrome P450 2D6 (Homo sapiens, UniProt P10635); test: Inhibition of human CYP2D6 assessed as dextromethorphan O-demethylation after 20 mins by LC/MS/MS analysis; format: ADME; summary of the method: as §2
[15] = system: Moraxella catarrhalis; test: Ratio of linezolid MIC to compound MIC for Moraxella catarrhalis SR26840 clinical isolate; format: functional
[16] = system: Staphylococcus aureus; test: Ratio of linezolid MIC to compound MIC for Staphylococcus aureus SR20549 clinical isolate; format: functional
[17] = system: Staphylococcus aureus; test: Antibacterial activity against methicillin-resistant Staphylococcus aureus SR3637 infected in JCL/ICR mouse systemic infection model assessed as mortality administered as po measured over 7 days; format: functional; settings: 168 h
Summary of the method: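 Five-week-old male JCL/ICR mice (20–25 g), five per group. Infected intraperitoneally with 0.5 or 1.0 mL bacterial suspension (about 100× LD50). Oral dosing 1 h post-infection. Mortality followed 7 days; ED50 with 95% confidence limits by logit method.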

[18] = system: Staphylococcus aureus; test: Antibacterial activity against Staphylococcus aureus Smith assessed as growth inhibition by CLSI broth microdilution method; format: functional; summary of the method: as §1
[19] = system: Moraxella catarrhalis; test: Antibacterial activity against Moraxella catarrhalis SR26840 clinical isolate assessed as growth inhibition by CLSI broth microdilution method; format: functional; summary of the method: as §1
[20] = system: Haemophilus influenzae; test: Ratio of linezolid MIC to compound MIC for Haemophilus influenzae SR27914 clinical isolate; format: functional
[21] = system: Staphylococcus aureus; test: Antibacterial activity against Staphylococcus aureus SR20549 clinical isolate assessed as growth inhibition by CLSI broth microdilution method; format: functional; summary of the method: as §1
[22] = system: Streptococcus pneumoniae; test: Ratio of linezolid MIC to compound MIC for Streptococcus pneumoniae SR26207 clinical isolate; format: functional
[23] = system: Enterococcus faecium; test: Ratio of linezolid MIC to compound MIC for Enterococcus faecium SR7940 clinical isolate; format: functional

Chain of Cytochrome P450 2D6 (P10635 whole entry): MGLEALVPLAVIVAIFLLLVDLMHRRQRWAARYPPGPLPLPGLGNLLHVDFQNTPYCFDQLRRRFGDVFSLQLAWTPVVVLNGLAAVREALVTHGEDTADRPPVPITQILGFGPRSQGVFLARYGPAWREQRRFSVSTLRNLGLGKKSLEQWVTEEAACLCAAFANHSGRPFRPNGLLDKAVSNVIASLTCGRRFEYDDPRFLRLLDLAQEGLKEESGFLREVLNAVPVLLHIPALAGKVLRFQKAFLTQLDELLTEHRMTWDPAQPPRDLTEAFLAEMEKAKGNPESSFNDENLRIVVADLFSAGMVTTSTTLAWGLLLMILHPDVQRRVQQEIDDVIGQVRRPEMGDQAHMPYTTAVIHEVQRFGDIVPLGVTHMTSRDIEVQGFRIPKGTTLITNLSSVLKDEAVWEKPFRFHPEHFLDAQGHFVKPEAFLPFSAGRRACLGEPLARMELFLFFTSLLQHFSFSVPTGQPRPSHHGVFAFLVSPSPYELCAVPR
Chain of Cytochrome P450 3A4 (P08684 whole entry): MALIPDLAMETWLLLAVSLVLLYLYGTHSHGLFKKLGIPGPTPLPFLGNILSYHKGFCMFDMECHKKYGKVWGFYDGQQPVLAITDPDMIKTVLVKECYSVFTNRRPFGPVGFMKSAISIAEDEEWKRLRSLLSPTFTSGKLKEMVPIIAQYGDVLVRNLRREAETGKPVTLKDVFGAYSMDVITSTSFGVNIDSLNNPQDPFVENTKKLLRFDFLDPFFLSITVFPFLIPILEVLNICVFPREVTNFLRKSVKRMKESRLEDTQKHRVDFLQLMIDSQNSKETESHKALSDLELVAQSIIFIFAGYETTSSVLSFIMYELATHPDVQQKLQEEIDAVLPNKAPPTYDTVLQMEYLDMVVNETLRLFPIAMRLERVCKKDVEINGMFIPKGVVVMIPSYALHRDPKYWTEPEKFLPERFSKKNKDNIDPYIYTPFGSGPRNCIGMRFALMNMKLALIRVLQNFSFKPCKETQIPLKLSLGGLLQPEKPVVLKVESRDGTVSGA

Structure (SMILES) | MIC [1] [µg/mL] | IC50 [2] [µM] | MIC [3] [µg/mL] | Ratio [4] | ED50 [5] [mg/kg] | Ratio [6] | MIC [7] [µg/mL] | Ratio [8] | Ratio [9] | MIC [10] [µg/mL] | Ratio [11] | MIC [12] [µg/mL] | inhibition at 10 min, 30 µM [13] [%] | IC50 [14] [µM] | Ratio [15] | Ratio [16] | ED50 [17] [mg/kg] | MIC [18] [µg/mL] | MIC [19] [µg/mL] | Ratio [20] | other results
COC(=S)NC[C@H]1CN(c2ccc(N3CCNN(C(=O)CO)CC3)c(F)c2)C(=O)O1 | 0.25 (≈ 0.566 µM) | > 20 | 0.125 (≈ 0.283 µM) | 4 | 0.94 | 4 | 0.25 (≈ 0.566 µM) | 4 | 4 | 0.5 (≈ 1.13 µM) | 4 | 4 (≈ 9.06 µM) | 10.1 | > 20 | 4 | 4 | 1.05 | 0.25 (≈ 0.566 µM) | 2 (≈ 4.53 µM) | 4 | MIC [21]: 0.25 µg/mL (≈ 0.566 µM); Ratio [22]: 4; Ratio [23]: 4
COC(=S)NC[C@H]1CN(c2cc(F)c(N3CCNN(C(=O)CO)CC3)c(F)c2)C(=O)O1 | 0.25 (≈ 0.544 µM) | > 20 | ≤ 0.063 | 4 | 0.77 | 4 | 0.25 (≈ 0.544 µM) | 4 | 4 | 0.25 (≈ 0.544 µM) | 4 | 4 (≈ 8.71 µM) | 10.6 | > 20 | 4 | 4 | 2.07 | 0.25 (≈ 0.544 µM) | 1 (≈ 2.18 µM) | 4 | MIC [21]: 0.25 µg/mL (≈ 0.544 µM); Ratio [22]: 4; Ratio [23]: 4
